Assay results published in ChEMBL document CHEMBL2163344, “Immunomodulatory properties of novel nucleotide oligomerization domain 2 (nod2) agonistic desmuramyldipeptides” (J Med Chem, 2012).
Calls of active or inactive are those of the source. The calls are words filed in the database; no cut-off is given here.

What was measured:
Format in all cases: functional, cell-based
[1] = system: PBMC; experiment: Immunomodulatory activity in human PBMCs assessed as increase in PMA/ionomycin-induced IL10 release at 20 uM incubated for 18 hrs by multiplexed cytokine assay
[2] = target: T1, Toll-like receptor 7 (Homo sapiens) (UniProt Q9NYK1); experiment: Agonist activity at human TLR7 expressed in Ramos blue cells assessed as stimulation of NF-kB/AP-1 activity at 20 uM incubated for 18 hrs using quanti blue assay based SEAP reporter gene assay
T1 sequence (whole entry): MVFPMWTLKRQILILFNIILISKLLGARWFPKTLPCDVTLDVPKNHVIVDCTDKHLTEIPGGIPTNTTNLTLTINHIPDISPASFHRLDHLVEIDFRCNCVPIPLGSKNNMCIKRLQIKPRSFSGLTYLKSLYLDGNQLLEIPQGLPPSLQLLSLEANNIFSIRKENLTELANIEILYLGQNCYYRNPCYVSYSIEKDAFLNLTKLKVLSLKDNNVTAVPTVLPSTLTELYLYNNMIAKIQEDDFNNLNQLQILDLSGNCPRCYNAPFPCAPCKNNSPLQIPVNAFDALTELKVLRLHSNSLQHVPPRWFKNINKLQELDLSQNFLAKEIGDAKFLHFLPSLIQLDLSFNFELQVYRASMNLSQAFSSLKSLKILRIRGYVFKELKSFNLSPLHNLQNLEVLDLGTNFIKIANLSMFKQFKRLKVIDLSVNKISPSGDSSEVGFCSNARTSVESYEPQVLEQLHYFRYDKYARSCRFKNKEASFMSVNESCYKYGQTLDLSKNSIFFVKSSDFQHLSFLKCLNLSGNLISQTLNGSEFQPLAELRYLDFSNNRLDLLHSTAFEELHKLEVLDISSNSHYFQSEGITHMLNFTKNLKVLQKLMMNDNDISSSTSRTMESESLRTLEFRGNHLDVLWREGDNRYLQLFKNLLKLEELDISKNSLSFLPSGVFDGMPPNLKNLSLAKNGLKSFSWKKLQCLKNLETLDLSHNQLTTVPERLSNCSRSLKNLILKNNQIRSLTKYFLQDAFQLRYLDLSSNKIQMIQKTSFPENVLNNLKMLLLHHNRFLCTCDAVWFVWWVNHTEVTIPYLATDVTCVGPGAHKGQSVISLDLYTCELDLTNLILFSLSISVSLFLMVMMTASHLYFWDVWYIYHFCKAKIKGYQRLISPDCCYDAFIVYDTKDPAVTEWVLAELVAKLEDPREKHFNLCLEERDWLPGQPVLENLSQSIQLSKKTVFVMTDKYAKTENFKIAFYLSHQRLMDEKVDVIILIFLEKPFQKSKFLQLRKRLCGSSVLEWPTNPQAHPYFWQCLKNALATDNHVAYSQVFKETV
Procedure, shortened: (§1)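 Ramos-Blue control cells (TLR3/7/9 and Nod1, no Nod2; stable NF-κB/AP-1-inducible SEAP reporter) at 1 × 10^6 cells/mL, exposed 18 h to 20 μM compound. SEAP in supernatant read with QUANTI-Blue reagent (3 h, 37 °C), absorbance 640 nm; activity compared with untreated cells.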

[3] = target: Toll-like receptor 3 (Homo sapiens) (UniProt O15455); experiment: Agonist activity at human TLR3 expressed in Ramos blue cells assessed as stimulation of NF-kB/AP-1 activity at 20 uM incubated for 18 hrs using quanti blue assay based SEAP reporter gene assay; procedure, shortened: as §1
[4] = target: Nucleotide-binding oligomerization domain-containing protein 2 (Homo sapiens) (UniProt Q9HC29); experiment: Agonist activity at human Nod2 expressed in HEK293-blue cells assessed as increase in NF-kappaB transcriptional activity at 20 uM incubated for 18 hrs using quanti blue assay based SEAP reporter gene assay
Procedure, shortened: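 HEK-Blue Nod2 cells (HEK293 stably coexpressing human Nod2 and NF-κB-inducible SEAP) at 1 × 10^6 cells/mL, treated 18 h with 20 μM compound. Supernatant SEAP measured with QUANTI-Blue, 3 h at 37 °C, absorbance 640 nm. Duplicates in three independent experiments, compared with untreated cells.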

[5] = target: T2, Toll-like receptor 9 (Homo sapiens) (UniProt Q9NR96); experiment: Agonist activity at human TLR9 expressed in Ramos blue cells assessed as stimulation of NF-kB/AP-1 activity at 20 uM incubated for 18 hrs using quanti blue assay based SEAP reporter gene assay; procedure, shortened: as §1
T2 sequence (whole entry): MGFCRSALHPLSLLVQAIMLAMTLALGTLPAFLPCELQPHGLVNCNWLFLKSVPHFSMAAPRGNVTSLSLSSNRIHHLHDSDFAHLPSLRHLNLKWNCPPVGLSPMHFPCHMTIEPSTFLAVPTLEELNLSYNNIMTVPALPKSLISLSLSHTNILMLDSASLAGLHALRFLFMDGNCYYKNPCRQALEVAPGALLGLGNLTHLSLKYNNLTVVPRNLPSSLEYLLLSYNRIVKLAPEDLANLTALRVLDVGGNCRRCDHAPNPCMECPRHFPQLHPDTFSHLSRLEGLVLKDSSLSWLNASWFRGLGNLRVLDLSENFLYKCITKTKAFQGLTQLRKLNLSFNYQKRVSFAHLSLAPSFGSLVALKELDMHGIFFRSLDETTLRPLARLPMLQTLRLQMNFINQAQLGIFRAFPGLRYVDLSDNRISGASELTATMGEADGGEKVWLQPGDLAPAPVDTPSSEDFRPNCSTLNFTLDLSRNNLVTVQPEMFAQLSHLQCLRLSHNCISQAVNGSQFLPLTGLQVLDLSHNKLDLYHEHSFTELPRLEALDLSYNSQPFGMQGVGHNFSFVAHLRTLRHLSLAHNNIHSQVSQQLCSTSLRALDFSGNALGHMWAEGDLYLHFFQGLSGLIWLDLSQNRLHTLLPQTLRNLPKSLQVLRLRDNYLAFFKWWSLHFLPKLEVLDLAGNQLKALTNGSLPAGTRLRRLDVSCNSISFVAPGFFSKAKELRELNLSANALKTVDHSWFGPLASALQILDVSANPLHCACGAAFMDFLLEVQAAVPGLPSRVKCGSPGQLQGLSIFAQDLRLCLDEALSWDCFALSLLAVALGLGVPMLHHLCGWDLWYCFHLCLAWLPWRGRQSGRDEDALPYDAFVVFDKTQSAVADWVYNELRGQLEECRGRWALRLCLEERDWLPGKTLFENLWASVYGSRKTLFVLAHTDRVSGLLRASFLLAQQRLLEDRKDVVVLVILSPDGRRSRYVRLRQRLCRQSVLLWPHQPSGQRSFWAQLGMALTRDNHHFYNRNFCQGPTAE

[6] = system: PBMC; experiment: Immunomodulatory activity in human PBMCs assessed as increase in PMA/ionomycin-induced IL8 release at 20 uM incubated for 18 hrs by multiplexed cytokine assay
[7] = system: PBMC; experiment: Immunomodulatory activity in human PBMCs assessed as increase in PMA/ionomycin-induced TNFalpha release at 20 uM incubated for 18 hrs by multiplexed cytokine assay
Procedure, shortened: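 Ficoll-isolated human PBMC, 1 × 10^6 cells per well, treated with 20 μM compound (DMSO ≤0.1%) plus PMA 3.33 ng/mL and ionomycin 500 nM for 18 h at 37 °C, 5% CO2. Cell-free supernatant cytokines measured by CBA human inflammatory kit on a flow cytometer against recombinant standards. Reported as % of PMA/ionomycin-only release; duplicates, three experiments, three donors.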

Sequence of Nucleotide-binding oligomerization domain-containing protein 2 (Homo sapiens) (Q9HC29 whole entry, the tested form may be a part): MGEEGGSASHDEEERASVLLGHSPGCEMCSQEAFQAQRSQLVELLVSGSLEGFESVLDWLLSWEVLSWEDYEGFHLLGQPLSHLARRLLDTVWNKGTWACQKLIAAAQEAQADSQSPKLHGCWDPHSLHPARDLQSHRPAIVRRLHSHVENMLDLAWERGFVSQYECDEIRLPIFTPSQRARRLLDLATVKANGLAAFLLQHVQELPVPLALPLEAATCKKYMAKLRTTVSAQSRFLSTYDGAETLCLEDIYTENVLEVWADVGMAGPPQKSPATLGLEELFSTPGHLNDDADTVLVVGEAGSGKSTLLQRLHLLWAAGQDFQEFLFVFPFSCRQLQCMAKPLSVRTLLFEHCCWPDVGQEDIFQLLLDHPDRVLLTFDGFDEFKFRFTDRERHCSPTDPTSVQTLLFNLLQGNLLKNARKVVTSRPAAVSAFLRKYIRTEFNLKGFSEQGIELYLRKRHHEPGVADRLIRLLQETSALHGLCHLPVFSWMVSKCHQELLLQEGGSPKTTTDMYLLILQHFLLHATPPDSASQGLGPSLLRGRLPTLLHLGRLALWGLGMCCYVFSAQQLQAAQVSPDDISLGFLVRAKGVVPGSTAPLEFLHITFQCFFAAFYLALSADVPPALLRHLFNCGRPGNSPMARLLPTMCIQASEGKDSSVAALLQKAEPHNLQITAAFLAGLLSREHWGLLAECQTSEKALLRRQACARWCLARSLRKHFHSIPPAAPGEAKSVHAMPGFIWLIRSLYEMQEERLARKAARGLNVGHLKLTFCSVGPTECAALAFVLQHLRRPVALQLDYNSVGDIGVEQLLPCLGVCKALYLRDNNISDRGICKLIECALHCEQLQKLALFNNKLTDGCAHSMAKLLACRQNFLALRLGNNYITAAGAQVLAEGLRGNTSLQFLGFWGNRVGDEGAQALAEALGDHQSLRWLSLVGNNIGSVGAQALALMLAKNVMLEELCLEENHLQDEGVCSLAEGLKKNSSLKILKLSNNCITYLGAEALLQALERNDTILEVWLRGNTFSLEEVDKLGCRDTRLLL
Sequence of Toll-like receptor 3 (Homo sapiens) (O15455 whole entry, the tested form may be a part): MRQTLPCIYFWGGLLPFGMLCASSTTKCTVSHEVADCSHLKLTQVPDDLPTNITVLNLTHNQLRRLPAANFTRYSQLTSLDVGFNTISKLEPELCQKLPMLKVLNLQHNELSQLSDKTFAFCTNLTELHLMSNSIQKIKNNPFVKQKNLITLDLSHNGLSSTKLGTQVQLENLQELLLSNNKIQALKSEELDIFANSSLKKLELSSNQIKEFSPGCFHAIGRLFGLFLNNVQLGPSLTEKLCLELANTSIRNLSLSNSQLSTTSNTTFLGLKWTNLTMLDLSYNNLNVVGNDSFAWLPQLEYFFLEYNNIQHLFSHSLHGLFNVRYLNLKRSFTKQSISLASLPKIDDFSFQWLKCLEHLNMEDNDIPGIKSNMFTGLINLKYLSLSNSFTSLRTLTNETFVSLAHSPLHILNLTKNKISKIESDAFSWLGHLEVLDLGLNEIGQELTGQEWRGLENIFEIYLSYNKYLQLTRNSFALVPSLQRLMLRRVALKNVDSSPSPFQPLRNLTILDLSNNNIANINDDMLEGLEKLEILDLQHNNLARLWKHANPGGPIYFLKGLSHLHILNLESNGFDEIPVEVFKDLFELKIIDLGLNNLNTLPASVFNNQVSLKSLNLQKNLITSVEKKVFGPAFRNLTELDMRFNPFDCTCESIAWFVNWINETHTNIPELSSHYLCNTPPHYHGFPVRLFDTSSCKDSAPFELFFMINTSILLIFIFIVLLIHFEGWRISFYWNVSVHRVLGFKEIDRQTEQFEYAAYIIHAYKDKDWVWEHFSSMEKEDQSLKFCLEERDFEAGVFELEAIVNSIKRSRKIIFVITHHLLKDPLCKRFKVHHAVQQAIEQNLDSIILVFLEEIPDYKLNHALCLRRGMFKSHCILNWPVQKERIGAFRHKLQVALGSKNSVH

Row | SMILES | Activity [2] | Activity [3] | Activity [4] | Activity [5] | Activity [1] | Activity [6] | Activity [7]
1 | CCOC(=O)CC[C@@H](NC(=O)[C@H](C)NC(=O)CCCCN1C(=O)c2ccccc2S1(=O)=O)C(=O)OCC | inactive | inactive | – | inactive | inactive | inactive | inactive
2 | CCOC(=O)CC[C@@H](NC(=O)[C@H](C)NC(=O)COCCN1C(=O)c2ccccc2S1(=O)=O)C(=O)OCC | inactive | inactive | – | inactive | inactive | inactive | inactive
3 | CCOC(=O)CC[C@@H](NC(=O)[C@H](C)NC(=O)CCCCN1C(=O)c2ccccc2S1(=O)=O)C(N)=O | inactive | inactive | inactive | inactive | inactive | inactive | inactive
4 | CCOC(=O)CC[C@@H](NC(=O)[C@H](C)NC(=O)CNC(=O)c1cc2ccccc2[nH]1)C(N)=O | inactive | inactive | inactive | inactive | inactive | inactive | inactive

The next lines start with results.

Row | Activity [2] | Activity [3] | Activity [4] | Activity [5] | SMILES | Activity [1] | Activity [6] | Activity [7]
5 | inactive | inactive | Active | inactive | CCOC(=O)CC[C@@H](NC(=O)[C@H](C)NC(=O)C1=C2c3ccccc3S(=O)(=O)N2CCC1)C(=O)OCC | inactive | inactive | –
6 | inactive | inactive | inactive | inactive | CCOC(=O)CC[C@@H](NC(=O)[C@H](C)NC(=O)COCCN1C(=O)c2ccccc2S1(=O)=O)C(N)=O | inactive | inactive | inactive
7 | inactive | inactive | Active | inactive | CCOC(=O)CC[C@@H](NC(=O)[C@H](C)NC(=O)CNC(=O)c1cc2ccccc2[nH]1)C(=O)OCC | inactive | inactive | Active
8 | inactive | inactive | Active | inactive | CCCCOC(=O)[C@@H](CCC(N)=O)NC(=O)[C@H](C)NC(=O)[C@@H](C)O[C@H]1[C@H](O)[C@@H](CO)OC(O)[C@@H]1NC(C)=O (stereo partly drawn) [MURABUTIDE] | inactive | inactive | Active
